Tests used:
[1] = Distribution ratio in hypothalamus and cerebellum was determined after 60 min of intravenous administration of the compound; [125I]- is used as radioactive isotope; format: ADME, tissue-based; conditions: rat, 1 h
How it was run: (§1)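 Rats, three per group, given 10 μCi tracer in 0.2 mL saline into the femoral vein under ether anesthesia, then killed by cardiac excision at the stated time. Brain regions were dissected, weighed and counted. Percent dose/g was calculated against a 1% diluted aliquot of the injected dose. The ratio is (region − cerebellum)/cerebellum on a % dose/g basis, with cerebellum as background.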

[2] = Biodistribution in rat kidney was determined after 11 hours of intravenous administration of the compound; [125I]- is used as radioactive isotope; format: ADME, organism-based; conditions: in vivo
How it was run: (§2)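 Rats under ether anesthesia, three per group, received 10 μCi tracer in 0.2 mL saline into the femoral vein. They were killed by cardiac excision under ether at each time point. Organs were removed, weighed and counted. Percent dose per organ was calculated against a 1%-of-injected-dose standard counted at the same time.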

[3] = Distribution ratio in hypothalamus and cerebellum was determined after 120 min of intravenous administration of the compound; [125I]- is used as radioactive isotope; format: ADME, tissue-based; conditions: rat, 2 h
How it was run: (§3)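 After femoral-vein injection of 10 μCi [¹²⁵I] tracer in 0.2 mL saline under ether anaesthesia (three rats per group), brain regions were dissected, weighed and counted: cortex (frontal plus occipital), hippocampus, hypothalamus and cerebellum. %dose/g was calculated against a diluted injected-dose standard. Ratio = (region − cerebellum)/cerebellum on a %dose/g basis, with cerebellum as the background region.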

[4] = Biodistribution in rat spleen was determined after 11 hours of intravenous administration of the compound; [125I]- is used as radioactive isotope; format: ADME, organism-based; conditions: in vivo
How it was run: (§4)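 Rats, three per group, under ether anaesthesia, received 10 μCi of [¹²⁵I]-labelled tracer in 0.2 mL saline into the femoral vein. They were killed by cardiac excision under ether at each time point. Organs were removed, weighed and counted. Percent dose per organ was calculated against counts of a 1% aliquot of the injected dose (100-fold diluted) counted at the same time.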

[5] = Biodistribution in rat lung was determined after 11 hours of intravenous administration of the compound; [125I]- is used as radioactive isotope; format: ADME, organism-based; conditions: in vivo; how it was run: as §2
[6] = Biodistribution in rat muscle was determined after 11 hours of intravenous administration of the compound; [125I]- is used as radioactive isotope; format: ADME, organism-based, Muscle tissue; conditions: in vivo; how it was run: as §4
[7] = Regional brain distribution in rat cerebellum was determined after 120 min of intravenous administration of the compound; [125I]- is used as radioactive isotope; format: ADME, tissue-based; conditions: in vivo, 2 h
How it was run: (§5)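 Rats, three per group, injected with 10 μCi tracer in 0.2 mL saline via the femoral vein under ether anesthesia and killed by cardiac excision at the stated time. Cortex (frontal plus occipital), striatum, hippocampus, cerebellum and hypothalamus were dissected, weighed and gamma-counted. Values are % dose/g, calculated by comparison with counts of a 100-fold diluted aliquot of the injected dose.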

[8] = Biodistribution in rat spleen was determined after 2 min of intravenous administration of the compound; [125I]- is used as radioactive isotope; format: ADME, organism-based; conditions: in vivo; how it was run: as §4
[9] = Biodistribution in rat blood was determined after 30 min of intravenous administration of the compound; [125I]- is used as radioactive isotope; format: ADME, organism-based; conditions: in vivo, 0.5 h; how it was run: as §2
[10] = Biodistribution in rat skin was determined after 60 min of intravenous administration of the compound; [125I]- is used as radioactive isotope; format: ADME, organism-based, Zone of skin; conditions: in vivo, 1 h; how it was run: as §4
[11] = Biodistribution in rat thyroid was determined after 2 min of intravenous administration of the compound; [125I]- is used as radioactive isotope; format: ADME, organism-based, Thyroid gland; conditions: in vivo; how it was run: as §4
[12] = Biodistribution in rat brain was determined after 24 hours of intravenous administration of the compound; [125I]- is used as radioactive isotope; format: ADME, organism-based; conditions: in vivo; how it was run: as §2
[13] = Regional brain distribution in rat hypothalamus was determined after 60 min of intravenous administration of the compound; [125I]- is used as radioactive isotope; format: ADME, tissue-based; conditions: in vivo, 1 h; how it was run: as §5
[14] = Biodistribution in rat muscle was determined after 6 hours of intravenous administration of the compound; [125I]- is used as radioactive isotope; format: ADME, organism-based, Muscle tissue; conditions: in vivo; how it was run: as §4
[15] = Biodistribution in rat brain was determined after 11 hours of intravenous administration of the compound; [125I]- is used as radioactive isotope; format: ADME, organism-based; conditions: in vivo; how it was run: as §2
[16] = Distribution ratio in hippocampus and cerebellum was determined after 60 min of intravenous administration of the compound; [125I]- is used as radioactive isotope; format: ADME, tissue-based; conditions: rat, 1 h; how it was run: as §3
[17] = Distribution ratio in hippocampus and cerebellum was determined after 30 min of intravenous administration of the compound; [125I]- is used as radioactive isotope; format: ADME, tissue-based; conditions: rat, 0.5 h; how it was run: as §3
[18] = Regional brain distribution in rat cortex was determined after 120 min of intravenous administration of the compound; [125I]- is used as radioactive isotope; format: ADME; conditions: in vivo, 2 h; how it was run: as §5
[19] = Distribution ratio in striatum and cerebellum was determined after 6 hrs of intravenous administration of the compound; [125I]- is used as radioactive isotope; format: ADME, tissue-based; conditions: rat; how it was run: as §1
[20] = Biodistribution in rat thyroid was determined after 30 min of intravenous administration of the compound; [125I]- is used as radioactive isotope; format: ADME, organism-based, Thyroid gland; conditions: in vivo, 0.5 h; how it was run: as §4
[21] = Biodistribution in rat lung was determined after 24 hours of intravenous administration of the compound; [125I]- is used as radioactive isotope; format: ADME, organism-based; conditions: in vivo; how it was run: as §2
[22] = Biodistribution in rat spleen was determined after 30 min of intravenous administration of the compound; [125I]- is used as radioactive isotope; format: ADME, organism-based; conditions: in vivo, 0.5 h; how it was run: as §4
[23] = Biodistribution in rat liver was determined after 120 min of intravenous administration of the compound; [125I]- is used as radioactive isotope; format: ADME, organism-based; conditions: in vivo, 2 h; how it was run: as §2
[24] = Biodistribution in rat muscle was determined after 24 hours of intravenous administration of the compound; [125I]- is used as radioactive isotope; format: ADME, organism-based, Muscle tissue; conditions: in vivo; how it was run: as §4
[25] = Biodistribution in rat skin was determined after 6 hours of intravenous administration of the compound; [125I]- is used as radioactive isotope; format: ADME, organism-based, Zone of skin; conditions: in vivo; how it was run: as §4
[26] = Biodistribution in rat blood was determined after 120 min of intravenous administration of the compound; [125I]- is used as radioactive isotope; format: ADME, organism-based; conditions: in vivo, 2 h; how it was run: as §2
[27] = Distribution ratio in hypothalamus and cerebellum was determined after 30 min of intravenous administration of the compound; [125I]- is used as radioactive isotope; format: ADME, tissue-based; conditions: rat, 0.5 h; how it was run: as §1
[28] = Biodistribution in rat heart was determined after 6 hours of intravenous administration of the compound; [125I]- is used as radioactive isotope; format: ADME, organism-based; conditions: in vivo; how it was run: as §2
[29] = Regional brain distribution in rat hippocampus was determined after 120 min of intravenous administration of the compound; [125I]- is used as radioactive isotope; format: ADME, tissue-based; conditions: in vivo, 2 h; how it was run: as §5
[30] = Biodistribution in rat thyroid was determined after 11 hours of intravenous administration of the compound; [125I]- is used as radioactive isotope; format: ADME, organism-based, Thyroid gland; conditions: in vivo; how it was run: as §4
[31] = Biodistribution in rat skin was determined after 2 min of intravenous administration of the compound; [125I]- is used as radioactive isotope; format: ADME, organism-based, Zone of skin; conditions: in vivo; how it was run: as §4
[32] = Biodistribution in rat spleen was determined after 120 min of intravenous administration of the compound; [125I]- is used as radioactive isotope; format: ADME, organism-based; conditions: in vivo, 2 h; how it was run: as §4
[33] = Regional brain distribution in rat striatum was determined after 120 min of intravenous administration of the compound; [125I]- is used as radioactive isotope; format: ADME, tissue-based; conditions: in vivo, 2 h; how it was run: as §5
[34] = Biodistribution in rat blood was determined after 6 hours of intravenous administration of the compound; [125I]- is used as radioactive isotope; format: ADME, organism-based; conditions: in vivo; how it was run: as §2

CN(C)Cc1ccccc1Oc1ccc(I)cc1N
Dose/g [1]: 1.92% | Dose [2]: 0.4% | Dose/g [3]: 3.49% | Dose [4]: 0.09% | Dose [5]: 0.16% | Dose [6]: 4.01% | Dose/g [7]: 0.21% | Dose [8]: 0.44% | Dose [9]: 4.56% | Dose [10]: 13.9% | Dose [11]: 0.1% | Dose [12]: 0.01% | Dose/g [13]: 1.18% | Dose [14]: 5.01% | Dose [15]: 0.02% | Dose/g [16]: 1.3% | Dose/g [17]: 0.68% | Dose/g [18]: 0.51% | Dose/g [19]: 1.56% | Dose [20]: 0.15% | Dose [21]: 0.04% | Dose [22]: 0.84% | Dose [23]: 4.9% | Dose [24]: 1.13% | Dose [25]: 15.5% | Dose [26]: 3.15% | Dose/g [27]: 1.06% | Dose [28]: 0.08% | Dose/g [29]: 0.65% | Dose [30]: 5.15% | Dose [31]: 4.45% | Dose [32]: 0.27% | Dose/g [33]: 0.72% | Dose [34]: 3.29%
